Laboratory results reported in ChEMBL document CHEMBL1135955, “Substituted benzocyloheptenes as potent and selective alpha(v) integrin antagonists” (Bioorg Med Chem Lett, 2002).

Tests used:
[1] = target: Integrin alpha-IIb/beta-3 (Homo sapiens, UniProt P05106+P08514); assay: Displacement of fibrinogen from Human integrin alphaIIb-beta3; format: protein-complex assay
How it was run: (§1)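 Purified-receptor ligand-binding assay on human integrins αvβ3 and αvβ5 (vitronectin displacement) and αIIbβ3 (receptor from platelets). Bound ligand was detected indirectly by colorimetric reading after adding an anti-biotin antibody coupled to alkaline phosphatase. IC50 came from sigmoid variable-slope fits of dose–response data from at least two experiments per compound.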

Integrin alpha-V/beta-5 = Integrin alpha-V/beta-5 (Homo sapiens, UniProt P06756+P18084); assay: Displacement of vitronectin from human integrin alphaV-beta5; format: protein-complex assay; how it was run: as §1
Integrin alpha-V/beta-5, sequence (P06756 31-889 limits assumed): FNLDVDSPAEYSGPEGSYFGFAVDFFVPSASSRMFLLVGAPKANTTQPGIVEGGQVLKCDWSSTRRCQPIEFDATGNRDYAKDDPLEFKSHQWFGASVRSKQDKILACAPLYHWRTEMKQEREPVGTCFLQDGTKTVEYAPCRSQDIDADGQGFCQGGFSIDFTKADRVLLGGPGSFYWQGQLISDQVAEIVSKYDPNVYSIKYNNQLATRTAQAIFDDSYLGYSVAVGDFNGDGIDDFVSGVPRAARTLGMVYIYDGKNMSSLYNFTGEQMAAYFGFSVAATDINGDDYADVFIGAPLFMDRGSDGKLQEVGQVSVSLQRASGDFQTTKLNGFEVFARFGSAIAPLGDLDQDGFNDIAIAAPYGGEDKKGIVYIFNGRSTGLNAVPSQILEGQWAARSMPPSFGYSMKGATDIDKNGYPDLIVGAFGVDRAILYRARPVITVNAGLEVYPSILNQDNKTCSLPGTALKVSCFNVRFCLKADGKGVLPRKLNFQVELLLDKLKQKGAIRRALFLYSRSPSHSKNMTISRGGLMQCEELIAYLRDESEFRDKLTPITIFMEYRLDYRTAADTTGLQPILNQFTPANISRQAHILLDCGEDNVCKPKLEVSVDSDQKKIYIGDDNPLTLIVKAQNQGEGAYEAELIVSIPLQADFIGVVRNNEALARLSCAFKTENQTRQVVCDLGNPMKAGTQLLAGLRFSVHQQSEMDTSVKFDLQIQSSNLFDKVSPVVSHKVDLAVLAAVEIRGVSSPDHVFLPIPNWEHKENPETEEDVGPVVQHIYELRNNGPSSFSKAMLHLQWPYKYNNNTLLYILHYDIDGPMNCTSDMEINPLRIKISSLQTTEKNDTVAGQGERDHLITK
Integrin alpha-V/beta-5, sequence (P06756 891-1048 limits assumed): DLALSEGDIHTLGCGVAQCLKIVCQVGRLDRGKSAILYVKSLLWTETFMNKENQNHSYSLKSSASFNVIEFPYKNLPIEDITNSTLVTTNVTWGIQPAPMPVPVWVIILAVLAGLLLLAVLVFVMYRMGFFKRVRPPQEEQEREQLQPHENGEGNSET
Integrin alpha-V/beta-5, sequence (P18084 24-799 limits assumed): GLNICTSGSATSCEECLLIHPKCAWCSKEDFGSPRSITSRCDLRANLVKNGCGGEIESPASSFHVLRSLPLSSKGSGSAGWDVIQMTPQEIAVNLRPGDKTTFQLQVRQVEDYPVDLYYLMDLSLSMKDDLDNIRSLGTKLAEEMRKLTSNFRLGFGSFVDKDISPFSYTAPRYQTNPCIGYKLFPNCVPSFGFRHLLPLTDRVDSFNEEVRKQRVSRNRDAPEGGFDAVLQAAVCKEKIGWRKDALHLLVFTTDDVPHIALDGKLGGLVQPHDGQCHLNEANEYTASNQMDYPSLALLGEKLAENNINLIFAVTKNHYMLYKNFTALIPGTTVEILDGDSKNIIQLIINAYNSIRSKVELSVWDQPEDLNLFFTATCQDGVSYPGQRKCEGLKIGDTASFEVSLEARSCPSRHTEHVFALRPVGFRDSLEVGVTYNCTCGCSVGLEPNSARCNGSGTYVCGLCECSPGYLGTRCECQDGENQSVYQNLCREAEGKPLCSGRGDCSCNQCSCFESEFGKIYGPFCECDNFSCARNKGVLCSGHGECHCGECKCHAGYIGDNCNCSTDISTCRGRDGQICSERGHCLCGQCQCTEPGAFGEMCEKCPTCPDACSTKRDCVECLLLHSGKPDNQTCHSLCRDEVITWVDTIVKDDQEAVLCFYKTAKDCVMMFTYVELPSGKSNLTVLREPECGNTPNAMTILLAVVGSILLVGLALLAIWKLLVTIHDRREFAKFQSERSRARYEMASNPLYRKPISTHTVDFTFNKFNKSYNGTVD

Homo sapiens = species: Homo sapiens; assay: Oral absorption using Caco-2 cell monolayers.; format: ADME; conditions: in vitro
IGROV-1 = assay: Cellular adhesion inhibitory concentration with IGROV-1 cell line.; format: functional, cell-based; conditions: Homo sapiens
How it was run: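 Human ovarian carcinoma IGROV-1 cells were preincubated with compound before adhesion. They were then washed, fixed and stained with crystal violet, and adhesion was quantified by image analysis. IC50 came from sigmoid variable-slope fits of dose–response sets from at least two experiments.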

Integrin alpha-V/beta-3 = Integrin alpha-V/beta-3 (Homo sapiens, UniProt P05106+P06756); assay: Displacement of vitronectin from Human integrin alphaV-beta3; format: protein-complex assay; how it was run: as §1
Integrin alpha-V/beta-3, sequence (P05106 27-788 limits assumed): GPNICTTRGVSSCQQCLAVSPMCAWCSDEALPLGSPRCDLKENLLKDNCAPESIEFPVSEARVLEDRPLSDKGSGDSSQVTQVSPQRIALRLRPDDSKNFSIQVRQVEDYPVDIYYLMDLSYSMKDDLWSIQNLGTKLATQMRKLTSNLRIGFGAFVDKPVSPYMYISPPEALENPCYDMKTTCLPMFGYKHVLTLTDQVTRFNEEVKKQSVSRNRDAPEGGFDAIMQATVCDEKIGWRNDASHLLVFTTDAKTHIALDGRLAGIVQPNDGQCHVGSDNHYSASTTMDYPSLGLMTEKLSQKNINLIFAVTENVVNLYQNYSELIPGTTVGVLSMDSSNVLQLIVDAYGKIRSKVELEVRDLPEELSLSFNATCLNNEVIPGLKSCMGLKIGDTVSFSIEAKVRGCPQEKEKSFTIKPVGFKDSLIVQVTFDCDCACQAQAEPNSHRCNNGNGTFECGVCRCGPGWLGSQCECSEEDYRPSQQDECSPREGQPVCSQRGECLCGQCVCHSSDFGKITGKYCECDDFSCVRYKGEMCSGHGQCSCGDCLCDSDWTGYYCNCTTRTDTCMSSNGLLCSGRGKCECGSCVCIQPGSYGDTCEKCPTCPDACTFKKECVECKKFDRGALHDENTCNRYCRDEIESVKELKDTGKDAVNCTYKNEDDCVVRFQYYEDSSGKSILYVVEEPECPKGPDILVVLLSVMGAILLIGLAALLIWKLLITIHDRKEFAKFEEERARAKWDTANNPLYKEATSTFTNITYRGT
Integrin alpha-V/beta-3, sequence (P06756 31-889 limits assumed): as the sequence (P06756 31-889 limits assumed) above
Integrin alpha-V/beta-3, sequence (P06756 891-1048 limits assumed): as the sequence (P06756 891-1048 limits assumed) above

Integrin alpha-IIb/beta-3, sequence (P05106 27-788 limits assumed): as the sequence (P05106 27-788 limits assumed) above
Integrin alpha-IIb/beta-3, sequence (P08514 32-887 limits assumed): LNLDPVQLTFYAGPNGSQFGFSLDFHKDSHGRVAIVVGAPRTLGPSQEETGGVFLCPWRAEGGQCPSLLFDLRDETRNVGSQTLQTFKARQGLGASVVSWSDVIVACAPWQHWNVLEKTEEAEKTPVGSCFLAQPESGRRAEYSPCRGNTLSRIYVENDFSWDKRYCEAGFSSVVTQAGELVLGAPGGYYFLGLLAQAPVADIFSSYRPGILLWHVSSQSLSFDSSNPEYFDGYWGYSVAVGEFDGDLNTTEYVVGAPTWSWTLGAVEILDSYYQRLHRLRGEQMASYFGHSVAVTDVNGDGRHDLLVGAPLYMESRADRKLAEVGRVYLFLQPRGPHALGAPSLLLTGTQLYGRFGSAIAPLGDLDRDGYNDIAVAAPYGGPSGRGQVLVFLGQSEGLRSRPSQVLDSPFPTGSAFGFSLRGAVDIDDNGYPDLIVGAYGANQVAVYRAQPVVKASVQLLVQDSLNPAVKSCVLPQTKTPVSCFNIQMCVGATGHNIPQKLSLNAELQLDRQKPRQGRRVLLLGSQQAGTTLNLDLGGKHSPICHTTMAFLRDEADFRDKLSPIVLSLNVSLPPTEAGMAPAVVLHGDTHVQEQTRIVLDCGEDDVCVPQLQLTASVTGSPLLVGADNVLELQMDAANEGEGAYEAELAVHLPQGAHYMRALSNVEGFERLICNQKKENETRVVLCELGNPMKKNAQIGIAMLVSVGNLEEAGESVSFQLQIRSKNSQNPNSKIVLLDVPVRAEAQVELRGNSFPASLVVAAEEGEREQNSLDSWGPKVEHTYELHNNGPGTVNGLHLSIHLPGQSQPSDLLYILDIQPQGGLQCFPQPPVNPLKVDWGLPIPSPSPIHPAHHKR
Integrin alpha-IIb/beta-3, sequence (P08514 891-1039 limits assumed): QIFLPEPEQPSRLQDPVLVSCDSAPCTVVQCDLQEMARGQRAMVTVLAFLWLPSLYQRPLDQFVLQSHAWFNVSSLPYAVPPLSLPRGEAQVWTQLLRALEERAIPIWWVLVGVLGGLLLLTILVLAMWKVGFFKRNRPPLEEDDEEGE

IC50 [1] | IC50 (Integrin alpha-V/beta-5) | Absorption (Homo sapiens) | IC50 (IGROV-1) | IC50 (Integrin alpha-V/beta-3) | Compound
552 nM | 119 nM | 23% | 2700 nM | 842 nM | O=C(O)CC1CC(CNC(=O)CCNCc2ccccn2)=CCc2ccccc21 (stereo not given)
1490 nM | 0.3 nM | 92% | 6.9 nM | 0.3 nM | O=C(O)CC1CC(CNC(=O)CCCc2ccc3c(n2)NCCC3)=CCc2ccccc21 (stereo not given)
> 10000 nM | 20 nM | 96% | 40 nM | 45 nM | O=C(O)CC1CC(CNC(=O)CCCNc2nccs2)=CCc2ccccc21 (stereo not given)
1020 nM | 0.5 nM | < 20% | 1.8 nM | 0.6 nM | O=C(O)CC1CC(CNC(=O)CCCNc2nc3ccccc3[nH]2)=CCc2ccccc21 (stereo not given)
1700 nM | 22 nM | 93% | 338 nM | 584 nM | O=C(O)CC1CC(CNC(=O)CCNc2ccccn2)=CCc2ccccc21 (stereo not given)
667 nM | 40 nM | 94% | 2030 nM | 68 nM | CN(CCCC(=O)NCC1=CCc2ccccc2C(CC(=O)O)C1)c1ccccn1 (stereo not given)
4360 nM | 0.8 nM | 95% | 2 nM | 1.9 nM | O=C(O)CC1CC(CNC(=O)CCCNc2ccccn2)=CCc2ccccc21 (stereo not given)
110 nM | 0.2 nM | < 20% | 18 nM | 0.3 nM | O=C(O)CC1CC(CNC(=O)CCCNC2=NCCN2)=CCc2ccccc21 (stereo not given)
330 nM | 0.1 nM | < 20% | 2.7 nM | 0.2 nM | O=C(O)CC1CC(CNC(=O)CCCNC2=NCCCN2)=CCc2ccccc21 (stereo not given)
1200 nM | 0.9 nM | 96% | 12 nM | 2.7 nM | O=C(O)CC1CC(CNC(=O)CCCCNc2ccccn2)=CCc2ccccc21 (stereo not given)
